# Source: PMC6177216 (Journal of controlled release : official journal of the …, 2018)
# Read-outs that look alike come from different tables or passages of the source.
# How the values were obtained:
# [1] = test system: MCF-7 human breast cancer cells; test: MTT cytotoxicity assay in MCF-7 cells; assay type: cell-based; conditions: for inhibition of cell proliferation (in words): MTT
# In short: (§1)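 Cells seeded at 5×10³ (MCF-7) or 3×10³ (PC-3) per well and grown 24 h in DMEM with 10% FBS and 1% streptomycin/penicillin. They were then exposed for 48 h to various concentrations of test compound alone or combined with another anticancer agent. Viability was read by MTT. IC50 came from fitting an inhibitory normalised dose-response model with variable slope.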
# GCS mRNA [2] = test: GCS mRNA expression by real-time PCR in MCF-7 cells; assay type: cell-based, human; conditions: 48 h; for effect on GCS mRNA expression: various concentrations
# [3] = In vitro DOX release by dialysis in DPBS; assay type: physicochemical; conditions: DOX 0.5 mg/mL
# In short: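 Dialysis release was run alongside free drug and drug loaded in a pharmacologically inert copolymer micelle as comparators. Cumulative release was followed from 0 to 72 h in triplicate.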
# ceramides in 4T1.2 cells = test: Ceramide levels by LC/MS in 4T1.2 cells; assay type: cell-based, mouse; conditions: PPMP 1.7 μM and/or DOX 100 nM, 48 h
# In short: (§2)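 Cells seeded at 2×10⁴ (4T1.2) or 6×10⁴ (MCF-7) per well in DMEM with 10% FBS and 1% penicillin-streptomycin for 24 h. Medium was then replaced with 2% FBS medium containing test compound, free or micellar. After 48 h, cells were washed with ice-cold D-PBS and lysed in 0.2% SDS, with an aliquot kept for protein assay. Lipids were resuspended in ACN/IPA/H₂O (1:1:1) and analysed by HPLC-ESI-MS/MS. Peak areas were quantified against C6-ceramide internal standard and normalised to protein.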
# GCS mRNA [4] = test: GCS mRNA expression by real-time PCR in 4T1.2 cells; assay type: cell-based, mouse; conditions: 48 h; for effect on GCS mRNA expression: various concentrations
# [5] = Plasma pharmacokinetics of DOX; assay type: in vivo, tumor-free female CD1 mice; conditions: DOX in plasma; i.v. 5 mg/kg DOX; CD1 mice
# ceramides in MCF-7 cells = test: Ceramide levels by LC/MS in MCF-7 cells; assay type: cell-based, human; conditions: PPMP 1.7 μM and/or DOX 100 nM, 48 h
# In short: as §2
# [6] = test system: 4T1.2 mouse breast cancer cells; test: MTT cytotoxicity assay in 4T1.2 cells; assay type: cell-based
# [7] = test system: PC-3 human prostate cancer cells; test: MTT cytotoxicity assay in PC-3 cells; assay type: cell-based
# In short: as §1
structure (smiles),measurement,setting,value
"COc1cccc2c1C(=O)c1c(O)c3c(c(O)c1C2=O)C[C@@](O)(C(=O)CO)C[C@@H]3O[C@H]1C[C@H](N)[C@H](O)[C@H](C)O1 [DOX, Doxorubicin]",inhibition of cell proliferation (in words),"[1]; MCF-7, 48 h",concentration-dependent inhibition
same,increase of GCS mRNA expression level,GCS mRNA [2]; DOX 200 nM,4.2 fold
same,effect on GCS mRNA expression,GCS mRNA [2],significant increases
same,DOX released,[3]; in 2 h,Forty eight
same,DOX released,[3]; within 12 h,around 83%
same,effect on amount of C16 ceramide,ceramides in 4T1.2 cells,significantly induced
same,effect on GCS mRNA expression,GCS mRNA [4],similarly observed
same,AUC0−∞,[5],9200 ng·h/mL
same,CL,[5],10.87 µL/h
same,Cmax,[5],4410 µg/mL
same,T1/2,[5],3.35 h
same,Vd,[5],52.49 µL
same,effect on amount of C16 ceramide,ceramides in MCF-7 cells,significantly induced
"CC(=O)O[C@H]1C(=O)[C@@]2(C)[C@H]([C@H](OC(=O)c3ccccc3)[C@]3(O)C[C@H](OC(=O)[C@H](O)[C@@H](NC(=O)c4ccccc4)c4ccccc4)C(C)=C1C3(C)C)[C@]1(OC(C)=O)CO[C@@H]1C[C@@H]2O [PTX, paclitaxel]",IC50,"[1]; Homo sapiens, MCF7, 48 h, read-out: D502, IC50 of drug 2 in single treatment",7.14 ± 1.87 µg/mL
same,IC50,"[6]; Mus musculus, 4T1.2, 48 h, read-out: D502, IC50 of drug 2 in single treatment",0.108 ± 0.0181 µg/mL
same,effect on GCS mRNA expression,GCS mRNA [2],significant induction
same,IC50,"[7]; Homo sapiens, PC-3, 48 h, read-out: D502, IC50 of drug 2 in single treatment",0.0043 ± 0.0002 µg/mL
same,effect on GCS mRNA expression,GCS mRNA [4],not in 4T1.2 cells
CCCCCCCCCCCCC/C=C/[C@@H](O)[C@H](CO)NC(=O)CCCCC [C6-ceramide],IC50,"[1]; read-out: D502, IC50 of drug 2 in single treatment, MCF-7, 48 h",6.2 ± 0.2 µM
same,IC50,"[6]; read-out: D502, IC50 of drug 2 in single treatment, 4T1.2, 48 h",2.8 ± 0.2 µM
same,increase of GCS mRNA expression level,GCS mRNA [2]; C6-ceramide 2 μM,6.5 fold
same,effect on GCS mRNA expression,GCS mRNA [2],significant increases
same,IC50,"[7]; read-out: D502, IC50 of drug 2 in single treatment, PC-3, 48 h",1.6 ± 0.1 µM
same,effect on GCS mRNA expression,GCS mRNA [4],similarly observed
"CCCCCCCCCCCCCCCC(=O)NC(CN1CCOCC1)C(O)c1ccccc1 (centres unmarked) [PPMP, 1-phenyl-2-palmitoylamino-3-morpholino-1-propanol]",IC50,"[1]; Homo sapiens, MCF7, 48 h, read-out: D501, IC50 of PPMP in single treatment",5.7 ± 0.4 µM
same,inhibition of cell proliferation (in words),"[1]; MCF-7, 48 h",concentration-dependent inhibition
same,cytotoxicity / inhibition of proliferation (in words),"[6]; 4T1.2, 48 h, MTT",inhibited the proliferation
same,IC50,"[6]; Mus musculus, 4T1.2, 48 h, read-out: D501, IC50 of PPMP in single treatment",2.2 ± 0.1 µM
same,effect on DOX-induced upregulation of GCS mRNA expression,"GCS mRNA [2]; PPMP 1.7 μM, DOX 100 nM",effective in inhibiting
same,effect on basal level of GCS mRNA,GCS mRNA [2]; PPMP concentration 1.7 μM,significant decreases
same,IC50,"[7]; Homo sapiens, PC-3, 48 h, read-out: D501, IC50 of PPMP in single treatment",3.4 ± 0.1 µM
same,effect on amount of C16 ceramide,ceramides in 4T1.2 cells,modest increase
same,effect on DOX-induced upregulation of GCS mRNA expression,"GCS mRNA [4]; PPMP 1.7 μM, DOX 100 nM",effective in inhibiting
same,effect on basal level of GCS mRNA,GCS mRNA [4]; PPMP concentration 1.7 μM,significant decreases
same,effect on amount of C16 ceramide,ceramides in MCF-7 cells,modest increase
